Assay results gathered from unrelated publications.
Each line is one published result; the experiments were not run side by side.
Target: Serine/threonine-protein kinase haspin (HASPIN, Homo sapiens, UniProt Q8TF76)
Sequence (Q8TF76 1-798, as in one of the studies): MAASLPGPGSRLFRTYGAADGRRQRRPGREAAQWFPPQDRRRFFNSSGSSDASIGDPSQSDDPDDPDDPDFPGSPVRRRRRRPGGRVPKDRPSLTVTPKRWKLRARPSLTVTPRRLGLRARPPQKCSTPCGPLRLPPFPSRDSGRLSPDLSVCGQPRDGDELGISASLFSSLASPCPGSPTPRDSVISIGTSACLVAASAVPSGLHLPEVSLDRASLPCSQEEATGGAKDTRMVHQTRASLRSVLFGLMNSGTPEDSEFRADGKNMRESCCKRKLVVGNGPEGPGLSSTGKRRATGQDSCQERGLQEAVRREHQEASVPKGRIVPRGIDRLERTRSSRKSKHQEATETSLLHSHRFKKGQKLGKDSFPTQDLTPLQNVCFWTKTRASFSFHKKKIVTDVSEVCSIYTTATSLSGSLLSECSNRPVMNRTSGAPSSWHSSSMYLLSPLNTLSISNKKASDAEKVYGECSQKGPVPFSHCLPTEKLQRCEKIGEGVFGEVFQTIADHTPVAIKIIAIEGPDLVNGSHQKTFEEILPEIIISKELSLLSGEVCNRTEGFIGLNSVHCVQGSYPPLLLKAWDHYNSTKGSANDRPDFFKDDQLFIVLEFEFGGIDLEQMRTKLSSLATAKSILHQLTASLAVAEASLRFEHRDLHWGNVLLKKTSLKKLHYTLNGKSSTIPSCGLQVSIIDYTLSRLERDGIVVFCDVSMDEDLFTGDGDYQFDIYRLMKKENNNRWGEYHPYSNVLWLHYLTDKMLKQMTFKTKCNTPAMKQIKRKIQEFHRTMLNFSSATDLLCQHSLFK

`CN1CC(Oc2cnc(C#N)cc2-c2ccn3nc(NC(=O)C4CC4)cc3c2)C1` gave an inhibition of 3% (enzyme activity, inhibitor; 1 µM).
For `CC1=C(C#N)C(c2ccc3c(c2)c(NC(=O)c2ccccc2C)nn3C)C(C#N)=C(C)N1`, the remaining binding was 71% (cell-free assay, competition with immobilised ligand; 1 µM).
`O=C(Nc1cnn(-c2csc(C(=O)NC3COC3)c2)c1)Nc1c(F)cccc1Cl` has a remaining activity of 111% (enzyme activity, inhibitor; 5 µM).
`CCN(CC)CCNC(=O)c1c(C)[nH]c(/C=C2\C(=O)Nc3ccc(F)cc32)c1C` gave an inhibition of 32% (enzyme activity, inhibitor; 0.3 µM).
`C[C@@H]1CN(c2cc(-c3nn(C)c4ccc(OC5(C)CC5)cc34)ncn2)C[C@H](C)O1` has a remaining binding of 99% (cell-free assay, competition with immobilised ligand; 1 µM).
`Cn1cncc1C1=CN(c2ncnc3[nH]cnc23)CCS1` has an inhibition of 88.4% (enzyme activity, inhibitor, radiometric; 2 µM).
For `CCCOc1ccc([C@H]2[C@H](C(=O)O)[C@@H](c3ccc4c(c3)OCO4)CN2CC(=O)Nc2c(CC)cccc2CC)cc1`, the remaining binding was 62% (cell-free assay, competition with immobilised ligand; 1 µM).
With `O=C(O)c1ccc2c3c1cccc3c(=O)n1c3ccccc3nc21` the remaining activity was 90.9% (enzyme activity, inhibitor; 0.5 µM).
The inhibition of `Cn1cnc(Br)c1C1=CN(c2ncnc3[nH]cnc23)CCS1` is reported as 88.8% (enzyme activity, inhibitor, radiometric; 2 µM).
With `O=c1c2ccccc2[nH]c(=S)n1CCN1CCC(=C(c2ccc(F)cc2)c2ccc(F)cc2)CC1` the remaining activity was 95.4% (enzyme activity, inhibitor; 0.5 µM).
`CNCc1ccccc1-c1csc([C@@H](C)Nc2nc(C)nc3cc(OC)c(OC)cc23)c1` has a remaining binding of 98% (cell-free assay, competition with immobilised ligand; 1 µM).
`O=c1cc(-c2cccc3c2Sc2ccccc2S3)oc(N2CCOCC2)c1` gave a remaining activity of 106% (enzyme activity, inhibitor; 0.5 µM).
`CCCOc1ccc(OC)c(F)c1C(=O)c1ccc(C(=O)N[C@@H]2CNC[C@H]2NC(=O)c2ccc3[nH]ncc3c2)cc1` has a remaining activity of 22% (enzyme activity, inhibitor; 10 µM).
`CNC(=O)c1cc(Oc2ccc(NC(=O)Nc3ccc(Cl)c(C(F)(F)F)c3)cc2)ccn1` has an inhibition of 10% (enzyme activity, inhibitor; 10 µM).
For `CC(=O)c1c(NS(C)(=O)=O)c2cc(-c3ccc(Cl)cc3)c(-c3ccc(Cl)cc3Cl)nc2n(C)c1=O`, the remaining binding was 92% (cell-free assay, competition with immobilised ligand; 1 µM).
With `O=C1Nc2ccc(Cl)cc2C1=Cc1cc(Cl)c(O)c(Cl)c1` the remaining signal was 8.65% (cell-free assay; 0.5 µM).
With `Cc1cnc(NC2CCOCC2)nc1-n1cnc(C(=O)NC(CN)c2cc(F)cc(Cl)c2)c1` (stereo not shown) the remaining activity was 40% (enzyme activity, inhibitor, radiometric; 1 µM).
`Cc1ccc(Nc2nccc(N(C)c3ccc4c(C)n(C)nc4c3)n2)cc1S(N)(=O)=O` gave an inhibition of 8% (enzyme activity, inhibitor; 10 µM).
`Cc1c(C(=O)O)cc(-c2ccc(C3CCNCC3)cc2)c2ccc(-c3ccc(C(F)(F)F)cc3)cc12` has a remaining binding of 100% (cell-free assay, competition with immobilised ligand; 1 µM).
With `CCN(CC)c1ccc(C2=NNC(=O)CC2C)cc1[N+](=O)[O-]` (stereo not shown) the remaining activity was 106% (enzyme activity, inhibitor; 10 µM).
The remaining activity of `CC(C)(C)c1nc(-c2cccc(NS(=O)(=O)c3c(F)cccc3F)c2F)c(-c2ccnc(N)n2)s1` is reported as 147% (enzyme activity, inhibitor, radiometric; 1 µM).
The remaining activity of `COc1cc2nccc(Oc3ccc(NC(=S)NC(=O)c4ccccc4C)cc3)c2cc1OC` is reported as 95.9% (enzyme activity, inhibitor; 0.5 µM).
`CCCCN(CCCC)C(=O)CN1C[C@@H](c2cc(OC)c3c(c2)OCO3)[C@H](C(=O)O)[C@H]1CC(C)(C)CCC` has a remaining binding of 100% (cell-free assay, competition with immobilised ligand; 1 µM).
With `CN1CCN(C(=O)c2ccc3cc(CCNc4ccnc5ccc(C#N)cc45)ccc3c2)CC1` the inhibition was > 35% (cell-free assay, competition with immobilised ligand; 2 µM).
`COc1cc(-c2cc(-c3ccc(N4CCNCC4)cc3)cnc2C)cc(OC)c1OC` gave an inhibition of 3% (enzyme activity, inhibitor; 0.1 µM).
